From PMC2659327 (Nature chemical biology, 2009)
Values joined by “and” are separate entries in the source; they are usually repeats but may differ in a detail not shown here. Identical values can stand only once.

Key:
[1] = system: mitochondrial metabolism (NAD(P)H); assay: glucose-induced NAD; assay type: cell-based, mouse; conditions: 100 μM compound
In short: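 Islets of Langerhans were pre-incubated 60 min at 37°C in control medium containing 3 mM glucose. NAD(P)H autofluorescence was recorded at 360 nm excitation and >470 nm emission. Changes were expressed as percent of basal values within the same islet.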

[2] = system: mouse pancreatic beta cells; assay: NAADP-mediated Ca2+ spiking in patch-clamped pancreatic beta cells; assay type: cell-based; conditions: pre-incubation with 125 μM in bathing solution; NAADP 50 nM via patch pipette
In short: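 Whole-cell patch clamp at room temperature. Borosilicate pipettes were 3–5 MΩ and the holding potential was −70 mV. Test compound was pre-incubated in the bath. Read-out was Ca2+-dependent current traces.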

[3] = system: sea urchin egg binding protein (NAADP receptor); assay: [32P]NAADP radioligand displacement binding assay, sea urchin egg homogenate; set-up: species or system Lytechinus pictus
intact sea urchin eggs = assay: NAADP-induced Ca2+ release in intact sea urchin eggs; assay type: cell-based; conditions: 100 μM compound in artificial seawater; NAADP microinjected
[4] = system: voltage-gated Ca^2+ channels; assay: KCl depolarization-induced Ca2+ transient in islets; assay type: cell-based, mouse; conditions: 100 μM compound; glucose 10 mM, diazoxide 100 μM, KCl 45 mM
In short: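 Pancreatic beta cells loaded with fura-PE3 acetoxymethyl ester for Ca2+ imaging. Cells were held in glucose and diazoxide, then depolarized with KCl with or without test compound in the bath. Data given as mean ± standard error of the mean and compared by one-tailed t-tests.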

[5] = system: NAADP-mediated Ca^2+ release; assay: NAADP-mediated Ca2+ release bioassay in sea urchin egg homogenate; assay type: biochemical, Lytechinus pictus; conditions: for Ca2+ release induced by the compound itself in the bioassay: compound at 125 μM
[6] = system: glucose-induced Ca^2+ increases in mouse pancreatic islets; assay: glucose-induced Ca2+ signaling in isolated pancreatic islets; assay type: cell-based; conditions: isolated mouse islet, glucose 10 mM, compound 100 μM
[7] = solubility in 25% dimethylsulfoxide or 25% dimethylformamide; assay type: physicochemical
[8] = system: cyclic ADP-ribose-mediated Ca^2+ release; assay: cyclic ADP-ribose-mediated Ca2+ release in sea urchin egg homogenate; assay type: biochemical, Lytechinus pictus; conditions: read-out: EC50, Ca2+ release
In short: (§1)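 Lytechinus pictus egg homogenate with the Ca2+ dye fluo-3 and ATP. Second messenger added and Ca2+ release followed as fluo-3 fluorescence (RFU), in a plate reader (2-4 replicates) or a fluorimeter.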

[9] = system: inositol 1,4,5-trisphosphate-mediated Ca^2+ release; assay: inositol 1,4,5-trisphosphate-mediated Ca2+ release in sea urchin egg homogenate; assay type: biochemical, Lytechinus pictus; conditions: read-out: EC50, Ca2+ release
In short: as §1

What does the source list for `COc1ccc(C2N[C@H](C(=O)O)Cc3c2[nH]c2ccccc32)cc1CN1CCN(c2ccccc2F)CC1` (stereo partly shown) [Ned-19]?
glucose-induced increase in NADH and NADPH fluorescence [1]: still occurred; NAADP-mediated Ca2+ spiking [2]: blocked NAADP-mediated Ca^2+ spiking; dissociation from the NAADP receptor (recovery of [32P]NAADP binding) ([3]; Ned-19 10 μM, after 5 days of incubation): only about half the bound Ned-19 dissociates; Hill coefficient, [32P]NAADP binding competition ([3]; commercial Ned-19): −2.3; NAADP-induced Ca2+ increase in intact sea urchin eggs (intact sea urchin eggs): failed to elicit a Ca^2+ increase; KCl depolarization-induced Ca2+ transient [4]: unaltered; Hill coefficient, inhibition of NAADP-mediated Ca2+ release ([5]; commercial Ned-19): −0.6; effect on NAADP concentration-response curve ([5]; constant presence of 125 μM compound (figure legend: 100 μM)): reduced the maximum release and shifted the EC50 to the right; effect on glucose-induced Ca2+ signal [6]: reduced the amplitude of the oscillations and reduced the elevated plateau to the nonstimulated level

With `C=C1NN(c2nc(-c3cccc([N+](=O)[O-])c3)cs2)C(=O)/C1=N/Nc1ccc(Cl)cc1C(=O)c1ccccc1` [Nrd-7] as the compound, how does the solubility [7] read?
The solubility was “sparingly soluble”.

For `CCC(=O)N1N=C(c2ccc(C3=NN(C(=O)CC)[C@H](c4cccc(OC)c4OC)C3)cc2)C[C@H]1c1cccc(OC)c1OC` [Nrd-11], which solubility [7] is on record?
The solubility was “sparingly soluble”.

For “nicotinic acid adenine dinucleotide phosphate [NAADP, reference compound]”, which EC50 ([5]; read-out: EC50, Ca2+ release, sea urchin egg homogenate) is on record?
Its EC50 is 35 nM and 30 to 50 nM.

For `N=c1c2ncn3c2ncn1[C@@H]1O[C@H](COP(=O)(O)OP(=O)(O)OC[C@H]2O[C@@H]3[C@H](O)[C@@H]2O)[C@@H](O)[C@H]1O` [cADPR, cyclic ADP-ribose], which EC50 [8] is on record?
The EC50 was 300 nM.

For `COc1ccc2[nH]c(C(=O)O)c(CCNC(=O)CO/N=C3/C=C[C@@]4(C)C(=C3)CC[C@@H]3[C@H]4CC[C@]4(C)[C@H]3CC[C@]4(C)O)c2c1` [Nrd-10], which “Ca2+ release induced by the compound itself in the bioassay” value [5] is on record?
The value was “induced irreversible Ca^2+ release”.

For `FC(F)(F)c1cccc(N2CCN(Cn3nc(COc4ccccc4)n(-c4ccccc4)c3=S)CC2)c1` [Ned-16], which “Ca2+ release induced by the compound itself in the bioassay” value [5] is on record?
Its value is “induced irreversible Ca^2+ release”.
